Source: ChEMBL document CHEMBL4261524, “Succinct synthesis of saturated hydroxy fatty acids and in vitro evaluation of all hydroxylauric acids on FFA1, FFA4 and GPR84” (Medchemcomm, 2017)
Calls of active or inactive are those of the source. The calls are words filed in the database; no cut-off is given here.

How the values were obtained:
[1] = target: T1, Free fatty acid receptor 1 (Homo sapiens, UniProt O14842); assay: Agonist activity at N-terminal FLAG-tagged/C-terminal eYFP-fused human FFA1 receptor expressed in HEK293T cells assessed as induction of beta-arrestin-2 recruitment after 15 mins by BRET assay; type: functional, cell-based
[2] = target: T2, Free fatty acid receptor 4 (Homo sapiens, UniProt Q5NUL3); assay: Agonist activity at N-terminal FLAG-tagged/C-terminal eYFP-fused human FFA4 receptor expressed in HEK293T cells assessed as induction of beta-arrestin-2 recruitment after 5 mins by BRET assay; type: functional, cell-based
T2 sequence (Q5NUL3 whole entry): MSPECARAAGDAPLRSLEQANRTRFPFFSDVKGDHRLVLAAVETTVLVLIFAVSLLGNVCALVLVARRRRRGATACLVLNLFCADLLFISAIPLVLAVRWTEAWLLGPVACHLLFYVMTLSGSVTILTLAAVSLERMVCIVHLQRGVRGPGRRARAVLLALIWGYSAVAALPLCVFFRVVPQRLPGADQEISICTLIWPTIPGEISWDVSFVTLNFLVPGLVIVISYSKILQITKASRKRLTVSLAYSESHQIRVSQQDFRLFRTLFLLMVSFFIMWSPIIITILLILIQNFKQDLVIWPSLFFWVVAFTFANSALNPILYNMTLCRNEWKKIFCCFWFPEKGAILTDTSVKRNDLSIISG

[3] = target: T3, G-protein coupled receptor 84 (Homo sapiens, UniProt Q9NQS5); assay: Agonist activity at N-terminal FLAG-tagged/C-terminal eYFP-fused human GPR84 expressed in CHO cell membranes assessed as induction of [35S]GTPgammaS binding after 1 hr by liquid scintillation counting method; type: functional
Outline: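 Membranes were prepared from FLAG-GPR84-eYFP-expressing cells by homogenization in 10 mM Tris-HCl pH 7.4 with 0.1 mM EDTA, a 1000 × g spin to clear debris, then a 38 000 × g pellet. 10 μg membrane was incubated 1 h at 30 °C in HEPES/MgCl2/NaCl buffer, pH 7.5, with 0.05% fatty-acid-free BSA, 1 μM GDP and 0.1 nM [35S]GTPγS. Binding was read on GF/C filters by scintillation counting; means ± SEM, n ≥ 3.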

[4] = target: T1, Free fatty acid receptor 1; assay: Agonist activity at N-terminal FLAG-tagged/C-terminal eYFP-fused human FFA1 receptor expressed in Flp-In T-Rex 293 cells assessed as induction of Ca2+ mobilization after 45 mins by Fura2-AM dye-based fluorescence assay; type: functional, cell-based
[5] = target: T3, G-protein coupled receptor 84; assay: Agonist activity at N-terminal FLAG-tagged/C-terminal eYFP-fused human GPR84 expressed in CHO cell membranes assessed as inhibition of forskolin-induced cAMP accumulation preincubated for 20 mins followed by forskolin-induction and measured after 20 mins; type: functional, cell-based
[6] = target: T3, G-protein coupled receptor 84; assay: Agonist activity at N-terminal FLAG-tagged/C-terminal eYFP-fused human GPR84 expressed in CHO cell membranes assessed as inhibition of forskolin-induced cAMP accumulation up to 100 uM preincubated for 20 mins followed by forskolin-induction and measured after 20 mins; type: functional, cell-based
[7] = target: T1, Free fatty acid receptor 1; assay: Agonist activity at N-terminal FLAG-tagged/C-terminal eYFP-fused human FFA1 receptor expressed in HEK293T cells assessed as induction of beta-arrestin-2 recruitment at 100 uM after 15 mins by BRET assay relative to control; type: functional, cell-based

T1 sequence (O14842 whole entry, the tested form may be a part): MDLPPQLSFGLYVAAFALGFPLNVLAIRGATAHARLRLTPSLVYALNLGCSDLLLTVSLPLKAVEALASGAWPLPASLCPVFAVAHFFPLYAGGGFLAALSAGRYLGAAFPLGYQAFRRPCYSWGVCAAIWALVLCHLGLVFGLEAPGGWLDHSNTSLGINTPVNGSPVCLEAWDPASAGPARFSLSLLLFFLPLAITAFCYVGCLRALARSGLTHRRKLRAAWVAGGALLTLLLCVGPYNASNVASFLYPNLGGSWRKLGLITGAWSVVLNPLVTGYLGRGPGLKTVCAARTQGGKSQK
T3 sequence (Q9NQS5 whole entry, the tested form may be a part): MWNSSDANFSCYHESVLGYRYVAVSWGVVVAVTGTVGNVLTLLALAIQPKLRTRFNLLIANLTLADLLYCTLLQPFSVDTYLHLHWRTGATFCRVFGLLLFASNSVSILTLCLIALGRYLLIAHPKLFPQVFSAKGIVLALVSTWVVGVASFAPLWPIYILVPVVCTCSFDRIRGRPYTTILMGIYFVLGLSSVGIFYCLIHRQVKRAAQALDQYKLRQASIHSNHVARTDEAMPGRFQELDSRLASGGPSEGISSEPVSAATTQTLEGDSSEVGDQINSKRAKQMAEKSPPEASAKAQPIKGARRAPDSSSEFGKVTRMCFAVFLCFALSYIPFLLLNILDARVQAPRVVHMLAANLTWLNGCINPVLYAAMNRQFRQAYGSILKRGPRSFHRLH

Row | Structure (SMILES) | EC50 [1] | EC50 [2] | EC50 [3] | EC50 [4] | EC50 [5] | inhibition [6] | Activity [7]
1 | CCCC(O)CCCCCCCC(=O)O (centres undefined) | > 100 µM | > 100 µM | > 100 µM | – | – | – | –
2 | O=C(O)CCCCCCCCCCCO | > 100 µM | > 100 µM | 20.9 µM | – | – | – | –
3 | CCCCCC(O)CCCCCC(=O)O (centres undefined) | > 100 µM | > 100 µM | > 100 µM | – | – | – | –
4 | CCCCCCCCC(O)CCC(=O)O (centres undefined) | > 100 µM | > 100 µM | 38 µM | – | – | – | –
5 | CC(O)CCCCCCCCCC(=O)O (centres undefined) | > 100 µM | > 100 µM | > 100 µM | – | – | – | –
6 | CCCCCC[C@@H](O)C/C=C\CCCCCCCC(=O)O | – | 1.32 µM | – | 11.5 µM | – | – | –
7 | O=C(O)CCCCCCCCCCCCCCCO | – | 1.7 µM | – | 20.9 µM | – | – | –
8 | CCCCC(O)CCCCCCC(=O)O (centres undefined) | > 100 µM | > 100 µM | > 100 µM | – | – | – | –
9 | CCCCCCCCCCCC(=O)O [DODECANOATE] | – | 7.59 µM | 10.5 µM | 11.5 µM | 8.71 µM | inactive | –
10 | CCCCCCC(O)CCCCC(=O)O (centres undefined) | 18.6 µM | > 100 µM | > 100 µM | – | – | – | –
11 | CCCCCCCCCC(O)CC(=O)O (centres undefined) | > 100 µM | > 100 µM | 5.25 µM | – | – | – | < 25%
12 | CCC(O)CCCCCCCCC(=O)O (centres undefined) | > 100 µM | > 100 µM | > 100 µM | – | – | – | –
13 | CCCCCCCC(O)CCCC(=O)O (centres undefined) | > 100 µM | > 100 µM | > 100 µM | – | – | – | –
14 | CCCCCCC(O)CCCCCCCCCCC(=O)O (centres undefined) | – | 1.74 µM | – | – | – | – | –
15 | CCCCCCCCCCC(O)C(=O)O (centres undefined) | 6.76 µM | > 100 µM | 12.9 µM | – | – | – | –
